# Measurements from ChEMBL document CHEMBL4513216, “Probing the Open Global Health Chemical Diversity Library for Multistage-Active Starting Points for Next-Generation Antimalarials” (ACS Infect Dis, 2020).
# Assay: Toxicity liver stage against HepG2, at 10uM
# Assay type: cell-based
# Design: test concentration 10 uM, cell line HepG2-A16-CD81EGFP
# Conditions: human, HepG2-A16-CD81EGFP cells; read-out: INHIBITION
# Method in brief: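 Uninfected HepG2-A16-CD81EGFP cells, 3 × 10^3 per well, 1536-well, plated on prespotted compound at 10 μM final, parasite-free screening media added to match infected plates; puromycin 10 μM positive, DMSO 0.5% negative; run in parallel with 48 h PbLuc assay at 37 °C, 5% CO2; viability by CellTiter-Glo luminescence, normalized to controls.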
row,Compound,cytotoxicity at 10 µM [%]
1,CC(C)(C)n1ncc2c(=O)n(CC(=O)NCc3ccccc3Cl)cnc21,-9.03
2,Cn1cncc1-c1nnc([C@H]2CCN(Cc3ncc[nH]3)C2)o1,1.62
3,CC(C)(C)C(=O)N1C[C@@H](F)[C@@H](OCc2nc3ccccc3o2)C1,3.33
4,CC(=O)N1N=C(COc2ccc(Cl)cc2)OC1c1ccccc1 (stereo not given),9.87
5,CCCNc1ccc(C(=O)NCCc2cccc(Cl)c2)cn1,1.17
6,O=C(Cc1cc(-c2ccc3c(c2)OCCO3)on1)NCc1ccccn1,26.4
7,Cn1cc(S(=O)(=O)NCCc2ccsc2)cn1,5.26
8,CC(=O)NCC(=O)N1Cc2cc(-c3cc[nH]n3)ccc2C1c1cnco1 (stereo not given),13.5
9,CN1CC[C@H]2[C@H](C[C@@H](Cn3cncn3)N2c2nccs2)C1,-144
10,Cc1cccc(S(=O)(=O)N2CCCc3c(c(=O)n(C)n3C)C2)c1,-2.08
11,CS(=O)(=O)N1CC(c2ncn3ccccc23)C1,5.6
12,O=C(c1cnccn1)N1CC[C@H]2[C@H]1CCN2S(=O)(=O)C1CC1,-168
13,COc1ccc(N2CCN(CC(O)c3cc(C)ccc3C)CC2)cc1 (stereo not given),7.25
14,COc1ccc(OC)c(C2SCC(=O)Nc3n[nH]cc32)c1 (stereo not given),12.8
15,Nc1ncccc1C(=O)NCc1cccc(Cl)c1,20.5
16,O=C(c1nn[nH]c1Nc1ccc(Cl)cc1)N1CCCCCC1,34.5
17,Nc1ncc(-c2ccc(C(F)(F)F)cc2)c(C2CCCNC2)n1 (stereo not given),27.1
18,Cc1cccc(CN2CCCC2c2cccc(Nc3nccs3)n2)c1 (stereo not given),0.81
19,CC1CCN(c2ncc(-c3ccccc3F)c(-c3nccn3C)n2)CC1,27.1
20,CCC1c2ccsc2CCN1Cc1cc2c(cc1OC)OCCO2 (stereo not given),29.4
21,C=C(C)C(=O)N1CCC(C(=O)c2cc(C)cnc2N)CC1,-2.88
22,Cc1ccc(F)cc1C(=O)N1CCOCC12CCCC2,-8.68

row,Compound,cytotoxicity at 10 µM [%]
1,N#Cc1ccccc1OCCN1CCC(C(=O)N2CCOCC2)CC1,-47.2
2,COC(=O)CC(NC(=O)c1cccc(CS(C)(=O)=O)c1)c1cccs1 (stereo not given),-44.8
3,CC1CCCCN1C(=O)Cn1cnc(C#N)n1 (stereo not given),-18.8
4,CC(CNC(=O)CCCn1cncn1)N1CCc2ccccc2C1 (stereo not given),-130
5,CCc1cnc(CNC(=O)NCCc2ccc(O)cc2)s1,2.31
6,COc1ncc(NCc2ccc(Cl)c(Cl)c2)cc1C(N)=O,32.7
7,CCOc1ccc(C(=O)NCc2ccnc(N3CCCC3)c2)cn1,6.62
8,CN(C)C(=O)N1CCC(C(=O)NCCNc2ncccc2C#N)CC1,18.3
9,CC(NC(=O)CN1CCN(c2ccncc2Cl)CC1)c1ccco1 (stereo not given),-6.02
10,COCCNc1ccccc1CNC(=O)NCc1nc(C)c(C)s1,5.75
11,O=C(c1cnc(OCC(F)(F)F)c(Cl)c1)N1CCc2ccc(O)cc2C1,-5.38
12,Cc1ccc(NC(=O)CN(C)C(=O)c2ccc(-n3cccc3)nc2)nc1,12.4
13,CCN(CCS(=O)(=O)c1ccc(Cl)cc1)Cc1ccc(OC)c(OC)c1,31.7
14,N#CCCN(Cc1ccco1)C(=O)c1ccc(OCC2CC2)cc1,-5.87
15,Cc1n[nH]c(C)c1C1COCCN1c1ncnc2sccc12 (stereo not given),23.1
16,Cc1ccc(S(=O)(=O)N2CCCCC(N3CCN(C)CC3)C2)cc1F (stereo not given),6.24
17,c1cc(CNCc2ccnc(N3CCCCC3)c2)c2c(c1)OCCCO2,21.4
18,OC(CN(Cc1ccccc1)Cc1ccon1)c1cccs1 (stereo not given),-0.359
19,Cc1cnn(CC2CCCN2Cc2coc(-c3ccc(F)cc3)n2)c1 (stereo not given),-0.953
20,C1=C(c2c[nH]c3ncccc23)CCN(Cc2nnc(C3CC3)o2)C1,30.7
21,Cc1cc(NCC2(O)CCOCC2)nc2ccccc12,-8.98
22,O=C(NC1CCN(c2cc(-n3ccnc3)ncn2)CC1)c1ccncc1,5.94

row,Compound,cytotoxicity at 10 µM [%]
1,CC(Nc1cnn(C)c(=O)c1Cl)c1ccc(F)c(F)c1 (stereo not given),31.3
2,Cc1nc(O)ccc1C(=O)N1CCCC1c1nc(-c2ccccc2)n[nH]1 (stereo not given),0.636
3,CCC(C(=O)Nc1ccc2nc(C)oc2c1)N1CCCC1=O (stereo not given),-41.9
4,CC(NCc1ccsc1)c1ccc(OCc2nccn2C)cc1 (stereo not given),-6.37
5,Cc1cc(F)ccc1N1CCCC(NC(=O)CCCn2ccnc2)C1 (stereo not given),3.45
6,CCN1CCN(CCNc2nc3ccc(C)cc3c(=O)n2C)CC1,10.7
7,Cc1cc(C)n(C2CN(CC(=O)N(C)Cc3ccc(C)o3)C2)n1,-6.24
8,CCN1CCN(C)C2(CCN(C(=O)CC(F)(F)F)CC2)C1=O,0.797
9,Cc1cccc(S(=O)(=O)N2CCC3(CC2)CC(N(C)C)CO3)c1 (stereo not given),-126
10,CCC(=O)N1CCc2onc(CNS(C)(=O)=O)c2C1,-96.5
11,O=C(c1ccccc1F)N1CC[C@@H]2CN(c3ncccn3)CCO[C@@H]2C1,-78.1
12,CC(=O)N1Cc2nc(C(=O)NCCc3cccnc3)oc2C1,-81.8
13,CC(C)NC(=O)[C@@H]1CN(Cc2nccs2)C[C@H]2OCC[C@H]21,-93.5
14,Cc1ccc(CN2CCC3(CC(=O)N(c4ccc5c(c4)OCO5)C3)C2)o1 (stereo not given),-70.2
15,O=C(NCC1CCCN(Cc2cccc3nonc23)C1)c1ccc[nH]1 (stereo not given),-42.2
16,CCC(C(=O)N(Cc1ccccn1)C1CCCCC1)n1cccn1 (stereo not given),-45.3
17,COc1ccc2cc(C3CN(C(=O)COC(C)C)CCO3)ccc2c1 (stereo not given),7.29
18,CCNc1ncc(C(=O)N[C@@H](C)[C@H](O)c2ccccc2)cn1,-4.71
19,CC(C)(C)c1cn(C2CCN(C3CCSC3)CC2)nn1 (stereo not given),-3.99
20,CCn1cc(CN2CCCC(c3[nH]ncc3-c3ccc(C)cc3)C2)cn1 (stereo not given),-1.67
21,Cc1cccc(N2CCN(CCC(=O)NCc3ccc(C)s3)CC2)c1,-0.432
22,O=C(CCC1CCN(Cc2ccncc2)CC1)Nc1ccccc1Cl,-3.9

row,Compound,cytotoxicity at 10 µM [%]
1,CC(=O)c1ccc(C(=O)NCc2cccnc2N2CCCC(O)C2)s1 (stereo not given),-0.147
2,O=C(Cc1ccccc1)C1CCCN(Cc2cncn2C2CCCC2)C1 (stereo not given),-1.11
3,COc1ccc(Cl)cc1-n1cnc(CCNC(C)=O)c1,2.29
4,CN(Cc1ccc(C2CC(=O)Nc3cc4[nH]ncc4cc32)o1)S(C)(=O)=O (stereo not given),34.1
5,FC(F)(F)CCc1ccnc(NCc2csc(N3CCOCC3)n2)n1,-4.13
6,CN1CCc2[nH]nc(C(=O)N3CCC4(CCCO4)CC3)c2C1,-47.1
7,CCN(CCN(C)C)c1nc(CCN)nc2sc(C)c(C)c12,-1.78
8,CN1CCN(Cc2cnn(-c3ccc(F)cc3)c2)[C@H]2CS(=O)(=O)C[C@H]21,12.8
9,CSCCC1c2nc[nH]c2CCN1Cc1ccccc1C(F)(F)F (stereo not given),1.09
10,CCn1cc(CN2CCCC(COc3ccccc3F)C2)cn1 (stereo not given),-47.7
11,O=C(c1cn(CC(=O)N2CCCC2)c2ccccc12)C1CC1,14.2
12,NC(=O)c1ccccc1-n1cc(-c2cccc(C(=O)O)c2)cn1,-5.65
13,Cc1ccsc1CN(CCN(C)C)C(=O)c1cc2ccccc2[nH]1,-139
14,CCN(CC)S(=O)(=O)N1CCCC(c2nccn2Cc2ccncc2)C1 (stereo not given),9.2
15,CC(C)N1CCC2(CCCN(Cc3ccc(F)cc3)C2=O)C1 (stereo not given),-28.7
16,CC(=O)N1CCc2c(nc(N(C)C)nc2NCCCn2ccnc2C)C1,-7.42
17,CNCc1cn(C2CCN(C(=O)NCc3ccco3)CC2)nn1,1.11
18,Fc1ccccc1CN1CCCN(c2ccc3cc[nH]c3n2)CC1,-15.2
19,COC(=O)Cn1c(C)cc(=O)c2cc(F)ccc21,2.63
20,CCc1cc(N2CCC(n3cc(C(=O)NCC(C)C)nn3)CC2)ncn1,41.4
21,Fc1ccc(CCC2CCCN(Cc3c[nH]cn3)C2)c(F)c1 (stereo not given),-6.51
22,COc1ccc(-c2cc[nH]n2)cc1CNC1CCCC1,-52.8

row,Compound,cytotoxicity at 10 µM [%]
1,O=C(NCc1cc(N2CCOCC2)ncn1)c1cccc(CO)n1,-7.76
2,CC(C)n1ccnc1C1CCCN(c2ccnc3ccccc23)C1 (stereo not given),38.4
3,COc1ccc(N(c2ccc(OC)cc2)c2ccc(C(=O)O)s2)cc1,18.5
4,COC(=O)c1ccc(CNCc2cn(C)nc2C)cc1,-8.55
5,Cc1cc(-c2cnc(N3CCN(C)CC3)nc2-c2ccc(C)s2)on1,-3.68
6,Cc1csc(C2CCCCN2C(=O)c2cc(C(C)C)[nH]n2)n1 (stereo not given),-1.59
7,Cn1nccc1C1CCN(CC(=O)NCC2CC2)CC1,-9.38
8,O=C(CCCc1cccs1)N1CCC(N2CCNC2=O)CC1,2.83
9,O=C(Cc1ccc2c(c1)CCCC2)NCCc1ccccn1,1.9
10,CNS(=O)(=O)c1cccc(CNc2nccc(C(F)(F)F)n2)c1,17.2
11,Cc1cc(F)ccc1-c1ccccc1CC1CNCCNC1=O (stereo not given),5.08
12,CC(C)N(Cc1ccc(C(=O)O)o1)C(C)C,-1.2
13,Cc1ncc(CN(Cc2ccccn2)Cc2ccccc2Cl)n1C,-1.45
14,Cc1cc(C[C@@H]2CCC[C@H]2NCc2ccccc2C(F)(F)F)on1,2.8
15,CCn1cc2c(n1)CN(Cc1nccs1)CC2COCC1CC1 (stereo not given),6.07
16,COc1ncccc1CN1CCC2(CC1)COCCN2C,16.6
17,O=C1[C@@H]2CCN(Cc3ccoc3)C[C@@H]2OCCN1Cc1cccc(F)c1,-98.2
18,CCN(C)C1COC2(CCN(C(=O)c3ccc(Cl)cc3)CC2)C1 (stereo not given),-2.57
19,CC(=O)NCC(=O)N1CCn2cc(CN3CCCCC3)nc2C1,-3.34
20,O=S(=O)(c1cccs1)N1CC[C@@H](O)[C@@H]1Cc1ccncc1,-72.8
21,CC(=O)NCc1nn(C)c2c1CN(Cc1ccsc1)C2,-144
22,CCOCCN1CCN(C=C2NN=C(c3occc3C)O2)CC1,-50.4
